Assay results of several laboratories.
Lines come from different studies, so protocols differ.
Target: Serine/threonine-protein kinase MRCK alpha (CDC42BPA, Homo sapiens, UniProt Q5VT25)

SMILES	assay	setting	remaining binding [%]
O=C1CCc2cc(Nc3cc(OC4CCOCC4)c([N+](=O)[O-])cc3Cl)ccc2N1	cell-free assay, competition with immobilised ligand	1 µM	91
CN(c1nccc(-c2cnn3ncccc23)n1)C1CC1	binding	1 µM	100
O=C(NCCCN1CCOCC1)c1ccc(Nc2nccc(-c3cc4ccccc4s3)n2)cc1	binding, competition with immobilised ligand	1 µM	72
O=C(Nc1c[nH]nc1C(=O)NC1CCNCC1)c1cc(F)cc(F)c1	binding, competition with immobilised ligand	1 µM	95
Nc1ncc2c(n1)-c1c([nH]c3ccc(C#CC4CC4)cc13)CCCC2	binding, competition with immobilised ligand	1 µM	88
Cc1cnc(Nc2ccc(C(=O)N3CCC(N4CCCC4)CC3)cc2)nc1-c1cc2ccccc2s1	binding, competition with immobilised ligand	1 µM	10
N[C@H]1CCN(c2nccc(-c3cnn4ncccc34)n2)C1	binding	1 µM	84
CNC(=O)[C@@H]1CC[C@@H](n2c(-c3ccc4cnccc4c3)nc3ccc(C(=O)NCc4cccc(C(N)=O)c4)cc32)C1	binding, competition with immobilised ligand	1 µM	100
C[C@H]1CCN(c2nccc(-c3cnn4ncccc34)n2)C1	binding	1 µM	98
O=C(c1ccc(Nc2nccc(-c3cc4ccccc4s3)n2)cc1)N1CCC(N2CCCC2)CC1	binding, competition with immobilised ligand	1 µM	65
CN(C)c1ncc(F)c(-c2cnn3ncccc23)n1	binding	1 µM	100
COc1cc(-c2cn(C3CCc4c(F)cccc4N(CC(F)(F)F)C3=O)nn2)ccc1-n1cnc(C)c1 (stereo not shown)	cell-free assay, competition with immobilised ligand	1 µM	100
CN(C)c1nccc(-c2cnc3ncccn23)n1	binding	1 µM	83
O=C(Nc1cccnn1)N1CCC(=Cc2cccc(Oc3ccc(C(F)(F)F)cn3)c2)CC1	cell-free assay, competition with immobilised ligand	1 µM	95
Cc1cnn2ncc(-c3ccnc(N(C)C)n3)c2c1	binding	1 µM	87
O=C(NCc1ncc(C(F)(F)F)cc1Cl)c1ccc2c(c1)C1(CCS(=O)(=O)CC1)[C@@H](C1CC1)N2S(=O)(=O)c1ccc(F)cc1	cell-free assay, competition with immobilised ligand	1 µM	100
CN(C)c1nccc(-c2cnn3ncccc23)n1	binding	1 µM	100
CN1CCN(c2cnc3c(C4CCN(C(=O)c5ccc(OC(F)(F)F)cc5N)CC4)ncnc3c2)CC1	cell-free assay, competition with immobilised ligand	1 µM	100
COc1ncc2cc3ccccc3nc2c1C#N	cell-free assay, competition with immobilised ligand	5 µM	100
CN(C)CC#Cc1ccc(OCCCc2sc(N3CCc4cccc(C(=O)Nc5nc6ccccc6s5)c4C3)nc2C(=O)O)c(F)c1	cell-free assay, competition with immobilised ligand	1 µM	97
C[C@@H](c1ccc(-n2cnc3c(N)ncnc32)cc1)N1CCc2nn(C)c(Cc3ccccc3)c2C1=O	binding, competition with immobilised ligand	0.1 µM	91
CCN1CCN(Cc2ccc(C(=O)Nc3ccc(C)c(Oc4ccc5c(c4)CC(=O)N5)c3)cc2C(F)(F)F)CC1	binding, competition with immobilised ligand	1 µM	100
